# Hits are enriched below; roughly 4.9% of the tested compounds scored in any of these assays.
# STAT3 activator: STAT3 signaling activation; 0.91% of 190,000 active; U3A cells, IL-6 STAT3-luciferase reporter, luminescence; 100% = signal with IL-6 EC80 alone; activation (% of control), % at 5.6 µM;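 active = activation above the screen-wide mean of compound activation plus 3 SD, cut at about 130% in these data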
#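 Assay system – human STAT1-deficient U3A cells with stable STAT3-luciferase reporter · Also added – IL-6 (33 ng/mL) · Schedule – compound 1 h, then IL-6 6 h at 37 °C · Technique – reporter luminescence signal · Evaluation – % activation versus median of IL-6-stimulated wells · Benchmarks – IL-6-only wells as 100% reference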
# STAT1 activator: activators of IFN-gamma induced STAT1 signaling; NIH 3T3 STAT1-luciferase reporter, luminescence; 100% = IFN-gamma alone, no compound; activation (% of control), % at 5.5 µM; 2.6% of 200,000 active; AID 932;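 active = activation above the screen-wide mean activation plus 3 SD, cut at about 130% in these data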
# STAT1 blocker: reduces IFN-gamma driven STAT1 reporter signal; inhibition, % at 5.5 µM; AID 920; 0.35% of 200,000 active; NIH 3T3 STAT1-luciferase reporter, luminescence;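 active = inhibition above a set limit, the mean inhibition across all tested compounds plus 3 SD, cut at about 34% in these data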
# STAT3 inh: STAT3 signaling inhibition; U3A cells, IL-6 STAT3-luciferase reporter, luminescence; host cell line lacks STAT1; inhibition, % at 5.5 µM; 0.89% of 190,000 active; AID 862;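 active = inhibition above the mean inhibition across all screened compounds plus 3 SD, cut at about 44% in these data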
# NF-kB neuron act: NF-kB expression increase, human neuronal cells; NF-kB reporter expression; stronger effect = higher value; fold change at 12.5 µM; 1.6% of 190,000 active; in the data active = fold change above about 3.3
# APP 5'UTR act: activates APP 5'UTR luciferase reporter; SH-SY5Y APP 5'UTR luciferase reporter, luminescence; zero percent = DMSO vehicle wells; activation, % at 2 µM; 1% of 190,000 active;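 active = activation above a set limit, based on mean plus 3 SD of controls, cut at about 140% in these data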
# Numbers stand for hits; – = inactive; · = no result shown.
SMILES,STAT3 activator,STAT1 activator,STAT1 blocker,STAT3 inh,NF-kB neuron act,APP 5'UTR act
Brc1ccc2nc(N3CCN(c4ccccc4)CC3)sc2c1,–,129,–,–,–,–
COc1cc(C(=O)Nc2ccc3c(c2)OCCO3)ccc1OC(F)F,–,140,–,–,3.4,–
O=[N+]([O-])c1nn(-c2ccc3c(c2)OCCO3)n(O)c1=NCc1ccc(F)cc1,–,143,–,–,–,–
Cc1sc2ncnc(NCc3ccco3)c2c1C,–,–,–,–,–,–
CCNC(=S)Nc1ccc(Cl)c([N+](=O)[O-])c1,–,–,–,–,–,–
COCC(C)N=C1NN=C(c2c[nH]c3ccccc23)CS1 (configuration not stated),–,–,–,–,–,–
C(=N\Nc1nc2ccccc2[nH]1)/c1ccccn1,–,–,92.6,110.7,–,–
COc1ccc(C(=O)COc2ccc(F)cc2)c(O)c1,·,·,·,·,·,–
COc1ccc(C(=O)/C=C2\Sc3ccccc3N2C)cc1,–,132,–,–,7.3,195
CN(CCc1ccccn1)C(=O)CCc1nnc(CCCc2ccccc2)o1,–,133,–,–,–,–
C/C(=N\NC(=O)c1nn(C)c(C)c1Br)c1ccc(NC(=O)c2ccc(C)s2)cc1,–,133,–,–,–,–
COc1ccc2sc(NC(=O)CC(C)C)nc2c1,–,146,–,–,3.5,–
COc1ccc(CN2CCC(CO)(Cc3ccccc3C(F)(F)F)CC2)c(F)c1,–,–,–,–,–,–
N/C(=N\OC(=O)c1ccco1)c1ccc(Cl)cc1,–,137,–,–,–,158
Nc1nc2n(n1)C(=O)CC(c1ccccc1)N2 (configuration not stated),–,–,–,–,–,–
CC(C)(C)NC(=S)NCCc1ccccc1,–,130,–,–,–,–
Fc1ccc(CSc2nc3ccccc3[nH]2)cc1,–,129,–,–,4.8,–
COc1ccccc1NC(=S)NCc1ccc2c(c1)OCO2,–,–,–,–,–,–
CC(=O)Nc1cc(C(=O)OCC(=O)c2ccccc2)ccc1C,–,136,–,–,–,–
Cc1ccc(/C(N)=N/OC(=O)CCc2ccccc2)cc1,–,–,–,–,–,–
Cc1c(CN2CCCC(C(=O)c3cccc(OC(C)C)c3)C2)c(=O)n(-c2ccccc2)n1C (configuration not stated),–,–,–,–,–,–
Cc1cc(SCC(=O)Nc2cccc(S(N)(=O)=O)c2)c(C)cc1Br,–,–,–,–,–,–
Cc1cc(C2=NNC(=NC3CC3)SC2)c(C)n1Cc1ccco1,–,–,52,85,–,–
Nc1c(-c2cccc([N+](=O)[O-])c2)nc2ccccn12,–,–,–,–,–,–
COc1ccc(-c2cc(=O)c3c(O)c(OC)c(O)cc3o2)cc1,·,–,–,·,9,152
SMILES,STAT3 activator,STAT1 activator,STAT1 blocker,STAT3 inh,NF-kB neuron act,APP 5'UTR act
O=C(CCSCc1ccc(Cl)cc1)NCc1cccnc1,–,–,–,–,–,–
O=C(c1cc(COc2ccc(F)cc2F)on1)N1CCSCC1,–,137.6,–,–,–,–
O=C(CCSCc1ccc(Cl)cc1)NC1CCCC1,–,–,–,–,–,–
COc1ccc2[nH]c3nc(SC(C)C)nnc3c2c1,–,–,–,–,5.1,185
CC(=O)NCc1ccc(-c2nc3ccccc3s2)cc1,–,136.4,–,–,–,151.4
Fc1cc(F)cc(NC(=S)N2CCC(c3ccccc3)C2)c1 (configuration not stated),–,141,–,–,–,–
Cc1ccccc1NC(NC(=O)OCCn1c([N+](=O)[O-])cnc1C)C(Cl)(Cl)Cl (configuration not stated),–,–,–,–,–,–
c1ccc(-n2nnnc2SCc2cn3ccccc3n2)cc1,–,–,–,–,–,–
CCOc1ccc(C(=O)NC(=S)NC2CCCC2)cc1[N+](=O)[O-],–,–,–,–,–,–
O=C(CSC1=NCCS1)N1CCc2ccccc21,–,–,–,–,3.5,–
Cc1ccccc1OS(=O)(=O)c1cn(C)c(=O)n(C)c1=O,–,–,–,–,–,–
O=C(NC(=S)NC1CCCCCC1)c1cncc(Br)c1,–,141,–,–,–,–
O=S(=O)(Nc1ccc(-c2nc3cccnc3s2)cc1)c1ccc(Cl)s1,–,131.4,–,–,–,–
